Assays:
DU-145 cells = test: Growth inhibition of DU-145 prostate cancer cells; type: cell-based; details: read-out: IC50, growth inhibition of DU-145 cells; human prostate cancer cell line DU-145
CSNK1D = CSNK1D (Homo sapiens, UniProt P48730); test: KINOMEscan primary screen binding; details: 10 μM; lower numbers indicate stronger hits
Outline: (§1)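 Test compound profiled as a single-concentration primary binding screen across a panel of 100 kinases by the KINOMEscan service, at 10 μM. Binding interactions were reported as % Ctrl, with lower values indicating stronger hits. A selectivity score, S(35), was also calculated across the panel.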

Pim1 = Pim1 (Homo sapiens, UniProt P11309); test: KINOMEscan primary screen binding; details: 10 μM; lower numbers indicate stronger hits
Sequence of Pim1 (P11309 whole entry): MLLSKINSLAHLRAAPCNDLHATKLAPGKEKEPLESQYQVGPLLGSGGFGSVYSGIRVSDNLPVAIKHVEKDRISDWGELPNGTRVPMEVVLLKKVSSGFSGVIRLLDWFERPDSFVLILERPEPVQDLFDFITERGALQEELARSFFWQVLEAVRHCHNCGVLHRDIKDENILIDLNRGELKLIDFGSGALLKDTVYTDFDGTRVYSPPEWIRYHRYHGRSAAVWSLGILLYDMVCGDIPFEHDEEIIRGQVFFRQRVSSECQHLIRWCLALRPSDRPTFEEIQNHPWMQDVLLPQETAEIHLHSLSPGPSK
Outline: as §1

Pim3 = Pim3 (Homo sapiens, UniProt Q86V86); test: KINOMEscan primary screen binding; details: 10 μM; lower numbers indicate stronger hits
Outline: as §1

panel of 100 kinases = test: KINOMEscan selectivity over kinase panel; type: binding; details: KINOMEscan panel of 100 kinases, 10 μM

Sequence of CSNK1D (P48730 whole entry): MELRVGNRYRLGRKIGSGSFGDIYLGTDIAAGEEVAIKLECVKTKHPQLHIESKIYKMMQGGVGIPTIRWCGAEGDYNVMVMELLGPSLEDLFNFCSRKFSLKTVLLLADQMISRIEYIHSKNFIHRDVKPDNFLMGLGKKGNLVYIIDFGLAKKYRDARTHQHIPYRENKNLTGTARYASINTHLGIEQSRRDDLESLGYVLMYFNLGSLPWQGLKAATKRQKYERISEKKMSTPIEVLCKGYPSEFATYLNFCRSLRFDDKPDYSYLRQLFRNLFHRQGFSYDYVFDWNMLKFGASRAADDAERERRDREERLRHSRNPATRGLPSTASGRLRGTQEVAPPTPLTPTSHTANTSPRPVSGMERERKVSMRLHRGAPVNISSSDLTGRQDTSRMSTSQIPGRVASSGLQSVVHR

Row | IC50 (DU-145 cells) [nM] | % Ctrl CSNK1D (CSNK1D) [% control] | % Ctrl Pim1 (Pim1) [% control] | % Ctrl Pim3 (Pim3) [% control] | selectivity score S(35) (panel of 100 kinases) | Structure (SMILES)
1 | 3210 |  |  |  |  | CC(C)C(C)OC1CC(=O)CC2C(=O)c3c(O)ccc(O)c3C(=O)C12 (stereo not drawn) [Compound 7]
2 | 2020 |  |  |  |  | CC(C)(C)OC1CC(O)CC2C(=O)c3c(O)ccc(O)c3C(=O)C12 (stereo not drawn) [Compound 9]
3 |  | 30 | 34 | 36 | 0.022 | O=C1C2=C(C(=O)c3c(O)ccc(O)c31)[C@@H](O)[C@@H](O)[C@@H](O)C2 [Compound 4]
